Source: PubChem BioAssay
Rtt109 Vps75: inhibitors of Candida albicans Rtt109/Vps75 histone acetyltransferase. Q5AAJ8. purified Rtt109/Vps75, ThioGlo CoA-SH fluorescence, 4 h. inhibition, % at 34.9 µM. hit rate 0.16% among 330,000;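 active = inhibition of at least 50% in every replicate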
Target sequence (Q5AAJ8 whole entry, looked up): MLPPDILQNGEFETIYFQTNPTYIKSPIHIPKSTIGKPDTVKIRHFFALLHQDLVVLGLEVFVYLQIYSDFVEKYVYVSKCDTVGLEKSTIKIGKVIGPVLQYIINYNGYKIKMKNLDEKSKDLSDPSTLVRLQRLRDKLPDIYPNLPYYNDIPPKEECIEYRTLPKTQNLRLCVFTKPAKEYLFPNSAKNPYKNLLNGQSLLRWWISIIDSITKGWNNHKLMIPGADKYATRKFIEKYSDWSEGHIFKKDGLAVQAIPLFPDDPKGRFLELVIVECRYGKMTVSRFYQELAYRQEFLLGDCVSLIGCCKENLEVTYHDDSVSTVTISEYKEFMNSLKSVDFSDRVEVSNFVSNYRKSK
Glyco luc inh: N-linked glycosylation inhibition | D54 ERlucT glycosylation luciferase reporter, 24 h; percent of 100 nM tunicamycin response | reporter increase, % at 12.5 µM | hit rate 0.23% among 360,000 | AID 588692;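 active = mean luciferase reporter signal, scaled so untreated is 0 and the glycosylation-blocking control 100, at or above a set limit in every replicate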;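 note: luciferase carries N-glycosylation sites so blocking glycosylation raises the light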
SR-BI DiI inh: blocks mouse SR-BI lipid uptake from DiI-HDL | inhibition, % at 12.5 µM | hit rate 0.96% among 320,000 | Q61009 | ldlA[mSR-BI] CHO cells, DiI-HDL uptake fluorescence, 3 h;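 active = mean replicate inhibition of at least 70% and a set share of replicates each scoring 70 or more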
PglD DTNB: blocks C. jejuni PglD acetyltransferase activity; purified PglD enzyme, DTNB colorimetric CoA detection; inhibition, % at 12.5 µM; hit rate 0.098% among 360,000; AID 602405; in the data active = inhibition above about 16%, passing the limit was not always enough
SR-BI uptake up: SR-BI HDL lipid transfer activation; CHO ldlA[mSR-BI] cells, DiI-HDL uptake fluorescence, 3 h; 100 = double the neutral-control signal; activation, % at 12.5 µM; hit rate 0.096% among 320,000;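 active = mean replicate activation of at least 60% and every replicate at or above 60%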
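Assay system: LDL receptor-deficient CHO ldlA cells overexpressing murine SR-BI / Medium: BSA-supplemented, HEPES-buffered Ham's F12, pH 7.4 / Probe or stimulus: DiI-labelled HDL at 10 µg/mL final / Timing: compound with DiI-HDL co-incubation, 3 h at 37 °C / Technique: bottom-read cell fluorescence after medium removal, ex 550/em 595 nm / Measure: HDL uptake via cellular fluorescence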
Env fusion inh: blocks HIV Env-driven cell-cell fusion | HeLa-JRFL Env/CEM21 cell fusion, luciferase | inhibition, % at 12.3 µM | hit rate 1.1% among 360,000;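 active = mean replicate inhibition score of at least 50 and every replicate individually at or above 50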
Numbers stand for hits; – = inactive; · = not tested or not shown; [ ] = remark or other dose. This is a sample that favours compounds with a hit; in the whole collection about 1.9% have one here.

SMILES	Rtt109 Vps75	Glyco luc inh	SR-BI DiI inh	PglD DTNB	SR-BI uptake up	Env fusion inh
O=C(C[C@H]1CC[C@@H](NC(=O)c2ccccc2)[C@H](CO)O1)NCc1ccc(Oc2ccccc2)cc1	·	·	·	–	·	66[16.7 µM]
CCCCN(CCCC)c1ncnc2nc[nH]c12	–	–	–	·	–	–
Cc1cnc(NC(=O)c2cc3c(C)nn(-c4ccccc4)c3s2)s1	–	–	76	–	–	·
Cc1ccc(-n2c(-c3ccccc3)c[n+]3c2CCC3)cc1	–	–	–	·	–	62.3
C[C@H](CO)N1C[C@H](C)[C@H](CN(C)Cc2ccncc2)Oc2cc(C#C[C@@H](C)O)ccc2S1(=O)=O	·	·	·	–	·	–
CCOc1cccc(C(=O)Nc2ccc(N3CCCC3)cc2)c1	–	–	74.7	–	–	–
CC(C)(C)n1nc(Cc2cccc3ccccc23)c2c(N)ncnc21	–	–	–	–	–	82
CCOC(=O)N/N=C/c1ccc(OCCSc2ccc(Cl)cc2)c(OC)c1	–	–	–	·	–	–
C[C@@H]1CCCCO[C@H](CN(C)Cc2ccc(C(F)(F)F)cc2)[C@H](C)CN([C@@H](C)CO)C(=O)c2cc(NC(=O)Nc3ccc(F)cc3)ccc2O1	·	·	·	–	·	–
Cc1ccc(NC2=CC(=O)C(=O)c3ccccc32)c(C)c1	–	–	–	–	–	57.6
O=C(O)C[C@H]1C[C@@H]2c3cc(NC(=O)Nc4ccccc4F)ccc3O[C@@H]2[C@@H](CO)O1	·	·	·	–	·	–
C[C@H](CO)N1C[C@H](C)[C@@H](CN(C)Cc2ccc(C(F)(F)F)cc2)OCCCC[C@H](C)Oc2ccc(NC(=O)NC3CCCCC3)cc2C1=O	·	·	·	–	·	–
C[C@H](CO)N1C[C@H](C)[C@@H](CN(C)Cc2ccc(Cl)c(Cl)c2)Oc2ccc(NC(=O)NC3CCCCC3)cc2CC1=O	·	·	·	–	·	–
c1csc(C(c2nnnn2C2CCCCC2)N2CCCC3(CCCCC3)C2)c1 (stereo not given)	–	–	–	–	–	115
CCOC(=O)C1CCN(C(=O)Nc2cccc(Cl)c2)CC1	–	–	–	–	–	–
Cc1cccc(NC(=O)CN2CCc3cc4c(cc3C2)OCCCO4)c1	–	–	–	–	222	–
CN1c2ccc(-c3cccc(F)c3)cc2[C@@H]2[C@@H](CCN2S(=O)(=O)c2cccc(F)c2)[C@H]1CO	·	·	·	–	·	·
CCN(CCCn1c(SCC#N)nc2ccccc2c1=O)c1ccccc1	–	–	–	–	–	62.2
CN1c2ccc(Br)cc2[C@@H]2[C@@H](CCN2C(=O)C2CCOCC2)[C@@H]1CO	·	·	·	–	·	·
COc1ccc(/C=C2\CCC/C(=C\c3ccc(OC)c(OC)c3OC)C2=O)c(OC)c1OC	–	–	74	–	–	–
C[C@H]1CN([C@@H](C)CO)C(=O)c2cccc(NS(=O)(=O)c3ccc(Cl)cc3)c2O[C@H]1CN(C)C(=O)Nc1ccc(F)cc1	·	·	·	–	·	–
C[C@@H]1CCCCO[C@@H](CN(C)C(=O)Cc2ccccc2)[C@H](C)CN([C@@H](C)CO)C(=O)c2cc(NS(=O)(=O)c3ccc(Cl)cc3)ccc2O1	·	·	·	–	·	–
C[C@@H]1CCCCO[C@@H](CN(C)Cc2ccc(C(=O)O)cc2)[C@@H](C)CN([C@H](C)CO)C(=O)c2cc(NS(=O)(=O)c3ccccc3)ccc2O1	·	·	·	–	·	–
O=C(CSc1nnc(-c2n[nH]c3ccccc23)n1-c1ccccc1)Nc1cccc(Cl)c1	–	–	–	·	–	69.9
Cc1ccc(-c2nn3c(C)nnc3c3ccccc23)cc1S(=O)(=O)N(C)CCO	–	27	–	–	–	·
CCOC(=O)C1CCCN(Cc2nc(N)nc(Nc3ccc(OC)cc3)n2)C1 (stereo not given)	–	–	–	–	–	70.5
O=C(c1ccc(S(=O)(=O)N2CCCC2)cc1)N1CCN(Cc2ccc3c(c2)OCO3)CC1	–	–	–	–	–	·
O=C1NN=C2CCCCCCCCCCC12 (stereo not given)	·	–	·	·	·	58.2
S=C(c1ccc(-c2ccccc2)cc1)N1CCOCC1	–	–	–	–	–	63
